Laboratory results published in PMC11551477 (Pharmacology Research & Perspectives, 2024).
Like-named read-outs stand apart in the source and are kept apart here.

Columns and labels:
[1] = Integrated PopPK analysis; assay type: in vivo, human (Japanese pediatric patients and adult population)
In short: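 Plasma concentrations (2611 samples, 142 Japanese subjects) were pooled from six oral-dosing studies: pediatric patients aged 6–18 y on once-daily doses for 52 weeks, healthy adult males, and fed adults with normal, mild or moderately impaired renal function. Assays were LC–MS/MS (LLOQ 0.5 ng/mL) or HPLC (LLOQ 4 ng/mL). Points with |CWRES| >6 were excluded. Model: linear two-compartment, first-order absorption with lag and first-order elimination. Covariate selection was forward (p<.05) then backward (p<.01), with condition number ≤1000. Evaluation used bootstrap and pc-VPC.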

[2] = Post hoc estimates of steady-state PK parameters from the PopPK final model; assay type: in vivo, human (Japanese pediatric patients and adult population); conditions: for CLss/F (apparent total body clearance at steady state) / Dose‐normalized AUCτ,ss / Dose‐normalized C max,ss: fed, mean ± SD
In short: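 Steady-state parameters were derived by post hoc estimation from the final PopPK model, assuming each study's dose given once daily to fed subjects. Pediatric estimates used the original maintenance doses: 20 mg for <40 kg and 40 mg for ≥40 kg. CL/F was also expressed per body weight. Outputs were CLss/F, Cmax,ss and AUCτ,ss, compared with the adult population.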

[3] = test system: plasma protein (mainly albumin); conditions: binds mainly to albumin; cited from earlier work
[4] = cited from earlier work
[5] = 20 mg repeated, fed, NCA, cited from earlier work
[6] = healthy Japanese adult males, NCA; cited from earlier work
[7] = cited from earlier work; remark: listed apart in the source
[8] = test system: hyperuricemia including gout; conditions: pediatric patients weighing <40 kg and ≥40 kg; cited from earlier work
[9] = standard NCA analysis; cited from earlier work
[10] = fed vs fasted, present PopPK analysis
[11] = final PopPK model, fixed effect
[12] = adult population (n = 113), 10–160 mg once daily
[13] = pediatric patients <40 kg (n = 10), 20 mg once daily
[14] = pediatric patients weighing <40 kg vs adult population
[15] = pediatric patients weighing ≥40 kg vs adult population
[16] = pediatric patients ≥40 kg (n = 19), 40 mg once daily
[17] = mild dysfunction group (CLCr-based)
[18] = moderate renal dysfunction group (CLCr-based)

Between-subject variability of CL/F, CV (%) ([1]; CV = SQRT(EXP(ω^2)–1) × 100): 26.2%
Between-subject variability of Ka, CV (%) ([1]; CV = SQRT(EXP(ω^2)–1) × 100): 306.3%
Between-subject variability of Q/F, CV (%) ([1]; CV = SQRT(EXP(ω^2)–1) × 100): 71.3%
Between-subject variability of V2/F, CV (%) ([1]; CV = SQRT(EXP(ω^2)–1) × 100): 25.7%
Between-subject variability of V3/F, CV (%) ([1]; CV = SQRT(EXP(ω^2)–1) × 100): 54.4%
Residual variability, CV (%) ([1]; CV = σ × 100): 36.9%
ALAG1, Bootstrap Median ([1]; bootstrap, 1000 simulations): 0.438 h
ALAG1, Bootstrap parameter estimate Mean ± SE ([1]; bootstrap, 1000 simulations): 0.441 ± 0.0210 h
CL/F, Bootstrap Median ([1]; bootstrap, 1000 simulations): 6.52 L/h
CL/F, Bootstrap parameter estimate Mean ± SE ([1]; bootstrap, 1000 simulations): 6.52 ± 0.197 L/h
CLEGFR, Bootstrap Median ([1]; bootstrap, 1000 simulations): 0.326
CLEGFR, Bootstrap parameter estimate Mean ± SE ([1]; bootstrap, 1000 simulations): 0.326 ± 0.0586
CLWGT, Bootstrap Median ([1]; bootstrap, 1000 simulations): 0.580
CLWGT, Bootstrap parameter estimate Mean ± SE ([1]; bootstrap, 1000 simulations): 0.589 ± 0.130
F1 (FED), Bootstrap Median ([1]; bootstrap, 1000 simulations): 0.839
F1 (FED), Bootstrap parameter estimate Mean ± SE ([1]; bootstrap, 1000 simulations): 0.838 ± 0.0274
Ka, Bootstrap Median ([1]; bootstrap, 1000 simulations): 3.51 h⁻¹
Ka, Bootstrap parameter estimate Mean ± SE ([1]; bootstrap, 1000 simulations): 4.24 ± 2.78 h⁻¹
Q/F, Bootstrap Median ([1]; bootstrap, 1000 simulations): 1.79 L/h
Q/F, Bootstrap parameter estimate Mean ± SE ([1]; bootstrap, 1000 simulations): 1.78 ± 0.127 L/h
V2/F, Bootstrap Median ([1]; bootstrap, 1000 simulations): 19.4 L
V2/F, Bootstrap parameter estimate Mean ± SE ([1]; bootstrap, 1000 simulations): 19.4 ± 0.792 L
V3/F, Bootstrap Median ([1]; bootstrap, 1000 simulations): 15.6 L
V3/F, Bootstrap parameter estimate Mean ± SE ([1]; bootstrap, 1000 simulations): 15.5 ± 0.822 L
σ ^2, Bootstrap Median ([1]; bootstrap, 1000 simulations): 0.135
σ ^2, Bootstrap parameter estimate Mean ± SE ([1]; bootstrap, 1000 simulations): 0.135 ± 0.00823
ω Ka ^2, Bootstrap Median ([1]; bootstrap, 1000 simulations): 2.37
ω Ka ^2, Bootstrap parameter estimate Mean ± SE ([1]; bootstrap, 1000 simulations): 2.60 ± 0.908
ω Q/F ^2, Bootstrap Median ([1]; bootstrap, 1000 simulations): 0.409
ω Q/F ^2, Bootstrap parameter estimate Mean ± SE ([1]; bootstrap, 1000 simulations): 0.414 ± 0.0686
ω Q/F‐V3/F ^2, Bootstrap Median ([1]; bootstrap, 1000 simulations): 0.302
ω Q/F‐V3/F ^2, Bootstrap parameter estimate Mean ± SE ([1]; bootstrap, 1000 simulations): 0.304 ± 0.0507
ω V2/F ^2, Bootstrap Median ([1]; bootstrap, 1000 simulations): 0.0633
ω V2/F ^2, Bootstrap parameter estimate Mean ± SE ([1]; bootstrap, 1000 simulations): 0.0648 ± 0.0188
ω V3/F ^2, Bootstrap Median ([1]; bootstrap, 1000 simulations): 0.251
ω V3/F ^2, Bootstrap parameter estimate Mean ± SE ([1]; bootstrap, 1000 simulations): 0.254 ± 0.0511
Reduction of AUCτ,ss in the fed group [1, 10]: 16.2%
Reduction of C max,ss in the fed group [1, 10]: 16.2%
Reduction of relative bioavailability in the fed group [1, 10]: 16.2%
σ ^2 (exponential error), residual variability, Estimate ([1]; final PopPK model): 0.136
ω CL/F‐V2/F ^2 (covariance, correlation variability), Estimate ([1]; final PopPK model): 0.0483
ω Ka ^2 (between-subject variability), Estimate ([1]; final PopPK model): 2.34
ω Q/F ^2 (between-subject variability), Estimate ([1]; final PopPK model): 0.411
ω Q/F‐V3/F ^2 (covariance, correlation variability), Estimate ([1]; final PopPK model): 0.307
ω V2/F ^2 (between-subject variability), Estimate ([1]; final PopPK model): 0.0638
ω V3/F ^2 (between-subject variability), Estimate ([1]; final PopPK model): 0.259
ω CL/F ^2 (between-subject variability), Estimate ([1]; final PopPK model, exponential error model): 0.0662
ALAG1 (absorption lag time), Estimate [1, 11]: 0.437 h
Ka (first-order absorption rate constant), Estimate [1, 11]: 3.43 h⁻¹
CLWGT (covariate for effect of body weight on CL/F), Estimate ([1]; final PopPK model, power function exponent, centered at 60.6 kg): 0.584
CLEGFR (covariate for effect of eGFR on CL/F), Estimate ([1]; final PopPK model, power function exponent, centered at 98.6 mL/min/1.73 m^2): 0.324
Vd/F ([1]; human, plasma, oral): 19.4 L
CLss/F (apparent total body clearance at steady state) [2, 12]: 8.27 ± 2.00 L/h
Dose‐normalized AUCτ,ss [2, 12]: 128 ± 32 ng·h/mL/mg
Dose‐normalized C max,ss [2, 12]: 30.2 ± 10.6 ng/mL/mg
CLss/F (apparent total body clearance at steady state) [2, 13]: 4.28 ± 1.20 L/h
Dose‐normalized AUCτ,ss [2, 13]: 251 ± 72 ng·h/mL/mg
Dose‐normalized C max,ss [2, 13]: 42.7 ± 7.6 ng/mL/mg
CLss/F relative to the adult population [2, 14]: 0.52 fold
Dose‐normalized AUCτ,ss relative to the adult population [2, 14]: 1.96 fold
Dose‐normalized C max,ss relative to the adult population [2, 14]: 1.41 fold
CLss/F relative to the adult population [2, 15]: 0.80 fold
Dose‐normalized AUCτ,ss relative to the adult population [2, 15]: 1.38 fold
Dose‐normalized C max,ss relative to the adult population [2, 15]: 1.18 fold
CLss/F (apparent total body clearance at steady state) [2, 16]: 6.59 ± 2.45 L/h
Dose‐normalized AUCτ,ss [2, 16]: 176 ± 75 ng·h/mL/mg
Dose‐normalized C max,ss [2, 16]: 35.7 ± 10.4 ng/mL/mg
Compound: Cc1nc(-c2ccc(OCC(C)C)c(C#N)c2)sc1C(=O)O [febuxostat]
CL/F adjusted by body weight (post hoc estimate), males vs females ([2]; children or adults, Figure S2): no clear difference
Plasma protein binding rate [3]: approximately 99%
Eliminated as unchanged drug through the urine [4]: < 5%
Increase of AUCτ,ss vs normal renal function group [5, 17]: 52.5%
Steady‐state plasma C max,ss vs normal renal function group [5, 17]: did not differ noticeably
Increase of AUCτ,ss vs normal renal function group [5, 18]: 67.6%
Increase of C max,ss vs normal renal function group [5, 18]: 25.5%
AUCinf lower in the fed group than in the fasted group [6]: 18%
C max lower in the fed group than in the fasted group [6]: 28%
Solubility (in words) [7]: poorly soluble
Efficacy in pediatric patients compared with adults [8]: as effective
Tolerability in pediatric patients compared with adults [8]: well tolerated
Effect of sex on PK [9]: no notable effect
